“Also recorded” adds a separate entry of the source. Like-named read-outs stand apart in the source and are kept apart here.
What was measured:
CYP1A1 = conditions: at plasma concentrations that are effective; cited from earlier work
[1] = Safety evaluation in the ketoconazole interaction study; type: in vivo, human (patients with advanced cancer)
[2] = Safety evaluation in the rifampin interaction study; type: in vivo, human (patients with advanced cancer); conditions: in two patients; romidepsin 14 mg/m^2 with rifampin 600 mg
Procedure, shortened: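 Antiemetic prophylaxis; K or Mg supplemented below 3.8 or 0.85 mmol/L. Monitoring through closeout (days 15–20): AE type, severity and relatedness, examinations, vital signs, ECGs, concomitant medications, clinical labs. Summarised descriptively.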

CYP3A4 = conditions: at plasma concentrations that are effective; cited from earlier work
CYP2B6 = conditions: at plasma concentrations that are effective; cited from earlier work
[3] = Ketoconazole drug–drug interaction study: romidepsin plasma pharmacokinetics; type: in vivo, human (patients with advanced cancer)
[4] = cited from earlier work
P‐glycoprotein (P‐gp) = conditions: in vitro; cited from earlier work
[5] = Rifampin drug–drug interaction study: romidepsin plasma pharmacokinetics; type: in vivo, human (patients with advanced cancer)
α1‐acid‐glycoprotein = conditions: primarily to α1-acid-glycoprotein; cited from earlier work
[6] = patients with CTCL or PTCL; cited from earlier work
BCRP = conditions: in vitro; cited from earlier work
CYP enzymes = conditions: at plasma concentrations that are effective; cited from earlier work
hepatocytes = conditions: cited from earlier work
CYP3A = conditions: strong inhibitor of CYP3A; cited from earlier work
[7] = coadministration with ketoconazole vs alone
[8] = human, plasma, intravenous, 8 mg/m2
[9] = coadministration with rifampin 600 mg vs alone
[10] = human, plasma, intravenous, 14 mg/m2

With `C/C=C1\NC(=O)[C@H]2CSSCC/C=C/[C@H](CC(=O)N[C@H](C(C)C)C(=O)N2)OC(=O)[C@H](C(C)C)NC1=O` [Romidepsin] as the compound, how does the “Induction of CYP1A1” value (CYP1A1) read?
Its value is “nor is it an inducer”.

What about the “Deaths during the treatment period” value ([1]; romidepsin 8 mg/m^2 with ketoconazole 400 mg) of the same compound?
Its value is “No deaths”.

What about the “Treatment-emergent SAEs” value [2] of the same compound?
The value was 8.

What about the “Induction of CYP3A4” value (CYP3A4) of the same compound?
Its value is “nor is it an inducer”.

And the “Induction of CYP2B6” value (CYP2B6)?
Its value is “nor is it an inducer”.

What about the “Increase of mean romidepsin Cmax” value ([3]; coadministration with ketoconazole 400 mg vs alone) of the same compound?
The value was ~10%.

And the “Change of romidepsin clearance” value [3, 7]?
Its value is “decreased”.

And the “Change of romidepsin volume of distribution” value [3, 7]?
The value was “decreased”.

What about the Tmax [3, 8] of the same compound?
The Tmax was 3.5 h.

What about the Vd [3, 8] of the same compound?
The Vd was 236 L.

And the clearance [3, 8]?
Its clearance is 282 mL/min.

And the half-life [3, 8]?
Its half-life is 9.7 h.

And the AUC(0-inf) ([3]; human, plasma, iv, 8 mg/m^2)?
The AUC(0-inf) was 915 ng·h/mL.

And the Cmax ([3]; human, plasma, iv, 8 mg/m^2)?
The Cmax was 229 ng/mL.

And the “Median Difference of Tmax” value ([3]; romidepsin + ketoconazole vs romidepsin alone, Hodges-Lehmann estimate)?
Its value is 0.

What about the “Maximal tolerated dose (MTD)” value ([4]; given on days 1, 8, and 15 of a 28-day cycle) of the same compound?
Its value is 13.3 mg/m^2.

And the “Maximal tolerated dose (MTD)” value ([4]; given on days 1 and 5 in a 21-day cycle)?
The value was 17.8 mg/m^2.

What about the Dose-limiting toxicities ([4]; phase 1 dose escalation) of the same compound?
The Dose-limiting toxicities was “fatigue, nausea, vomiting, thrombocytopenia (transient and grade 3) and neutropenia”.

What about the “Substrate of the efflux transporter P-glycoprotein (P-gp)” value (P‐glycoprotein (P‐gp)) of the same compound?
The value was “substrate”.

What about the “Decrease of romidepsin clearance” value [5, 9] of the same compound?
The value was “approximately 44%”.

What about the “Decrease of romidepsin volume of distribution” value [5, 9] of the same compound?
Its value is ~52%.

And the “Increase of mean romidepsin Cmax” value [5, 9]?
The value was ~60%.

What about the Tmax [5, 10] of the same compound?
Its Tmax is 2.98 h.

And the Vd [5, 10]?
Its Vd is 162 L.

And the clearance [5, 10]?
Its clearance is 193 mL/min.

What about the half-life [5, 10] of the same compound?
Its half-life is 9.7 h.

What about the AUC(0-inf) ([5]; human, plasma, iv, 14 mg/m^2) of the same compound?
The AUC(0-inf) was 2230 ng·h/mL.

And the Cmax ([5]; human, plasma, iv, 14 mg/m^2)?
Its Cmax is 571 ng/mL.

And the Protein binding (α1‐acid‐glycoprotein)?
Its Protein binding is “highly protein bound”.

What about the “Effect of polymorphic variants of CYP3A on systemic exposure” value [6] of the same compound?
The value was “did not affect”.

And the “Substrate of BCRP” value (BCRP)?
Its value is “not a substrate”.

What about the “Inhibition of CYP enzymes” value (CYP enzymes) of the same compound?
Its value is “does not inhibit”.

And the Uptake into hepatocytes (hepatocytes)?
The Uptake into hepatocytes was “actively taken up into the liver; also recorded: active process”.

Which “Increase of AUC of CYP3A substrates” value (CYP3A) does the source give for `CC(=O)N1CCN(c2ccc(OCC3COC(Cn4ccnc4)(c4ccc(Cl)cc4Cl)O3)cc2)CC1` (centres unmarked) [ketoconazole] here?
The value was ≥ 5 fold.

And the “Increases in liver enzymes AST or ALT” value ([1]; ketoconazole 400 mg daily days 4-8 with romidepsin 8 mg/m^2)?
Its value is “not observed”.

Source: PMC5034805 (Journal of Clinical Pharmacology, 2015)
